Reference: ChEMBL document CHEMBL1275283, “Synthesis and evaluation of novel stearoyl-CoA desaturase 1 inhibitors: 1'-{6-[5-(pyridin-3-ylmethyl)-1,3,4-oxadiazol-2-yl]pyridazin-3-yl}-3,4-dihydrospiro[chromene-2,4'-piperidine] analogs” (Eur J Med Chem, 2010)
pIC50: −log10 of the molar value. Values after ≈ are worked out from the molar mass of the structure shown. Active and inactive are the calls of the source. The calls are words filed in the database; no cut-off is given here.

Columns and labels:
[1] = biological target: T1, Stearoyl-CoA desaturase (Homo sapiens, UniProt O00767); assay: Inhibition of SCD1 in HEK293A cell microsomes assessed as reduction in conversion of [14C]stearic acid to [14C]oleic acid after 30 mins; set-up: species or system HEK293-A, Microsome
T1 sequence (O00767 whole entry): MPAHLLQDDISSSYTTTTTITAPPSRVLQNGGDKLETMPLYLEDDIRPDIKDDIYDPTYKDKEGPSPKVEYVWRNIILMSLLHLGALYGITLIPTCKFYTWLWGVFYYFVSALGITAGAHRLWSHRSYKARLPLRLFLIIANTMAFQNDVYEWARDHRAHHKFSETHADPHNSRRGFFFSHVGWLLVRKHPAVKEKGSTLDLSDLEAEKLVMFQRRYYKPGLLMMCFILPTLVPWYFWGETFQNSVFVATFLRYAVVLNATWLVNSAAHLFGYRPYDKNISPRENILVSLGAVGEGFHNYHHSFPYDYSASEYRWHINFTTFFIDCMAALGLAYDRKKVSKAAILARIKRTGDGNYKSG

[2] = biological target: T2, Acyl-CoA desaturase 1 (Mus musculus, UniProt P13516); assay: Inhibition of SCD1 in mouse microsome assessed as reduction in conversion of [14C]stearic acid to [14C]oleic acid after 30 mins; type: microsomes
T2 sequence (P13516 whole entry): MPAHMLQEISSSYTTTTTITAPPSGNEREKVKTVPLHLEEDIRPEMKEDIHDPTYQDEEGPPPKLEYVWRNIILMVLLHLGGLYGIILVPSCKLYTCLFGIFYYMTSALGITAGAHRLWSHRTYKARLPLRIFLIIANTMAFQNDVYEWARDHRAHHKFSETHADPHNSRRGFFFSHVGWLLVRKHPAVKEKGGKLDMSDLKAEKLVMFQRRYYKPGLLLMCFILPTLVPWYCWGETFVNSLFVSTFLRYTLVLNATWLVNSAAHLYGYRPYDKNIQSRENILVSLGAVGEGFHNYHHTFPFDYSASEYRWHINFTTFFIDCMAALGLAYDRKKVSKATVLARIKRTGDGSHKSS

[3] = biological target: T1, Stearoyl-CoA desaturase; assay: Inhibition of human SCD1 expressed in HEK293A cells assessed as reduction in conversion of [14C]stearic acid to [14C]oleic acid after 30 mins; type: cell-based, HEK293-A
In short: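 293A cells stably expressing human SCD1 (G418-selected) grown to confluence in DMEM + 10% FBS. Cells preincubated with compound 30 min, then given 0.1 µCi [14C]stearate for 4 h. Lipids saponified in KOH, separated by AgNO3-TLC, and the [14C]oleate/[14C]stearate ratio used as activity. IC50 derived from this read-out.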

[4] = system: Mus musculus; assay: Inhibition of liver SCD1 activity in po dosed db/db mouse assessed as reduction in conversion of [14C]stearic acid to [14C]oleic acid; type: functional; settings: read-out: ID50 (the source's name)
In short: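 Seven-week-old male db/db mice dosed by oral gavage 2 h before i.p. [14C]stearate (100 µCi/kg in saline with 2% BSA). Livers harvested 1 h later and homogenized in cold PBS. Saponified homogenate analyzed by AgNO3-TLC for the [14C]oleate/[14C]stearate ratio. ID50 is the dose giving 50% inhibition.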

[5] = Aqueous solubility of the compound at acidic JP-1 solution of pH 1.2 by HPLC analysis; type: physicochemical
In short: (§1)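 Solubility measured in purchased aqueous acidic JP-1 (pH 1.2) or neutral JP-2 (pH 6.8) media. Samples analyzed by HPLC, with UV peak area compared to a calibration standard of 250 µM compound in CH3CN/water 1:1. Means of at least two experiments.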

[6] = Aqueous solubility of the compound at neutral JP-2 solution of pH 6.8 by HPLC analysis; type: physicochemical; in short: as §1
[7] = Cmax in C57BL/6J mouse at 20 mg/kg, po up to 8 hrs; type: ADME, organism-based; set-up: dose 20 mg/kg, route oral; settings: in vivo
In short: (§2)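 Oral gavage via intubation tube at 20 mg/kg in propylene glycol/Tween 4:1, n = 3 C57BL/6J mice. Plasma sampled up to 8 h after dosing. Values are arithmetic means of at least two experiments.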

[8] = Tmax in C57BL/6J mouse at 20 mg/kg, po; type: ADME, organism-based; set-up: dose 20 mg/kg, route oral; settings: in vivo; in short: as §2
[9] = AUC (0 to 8 hrs) in C57BL/6J mouse at 20 mg/kg, po; type: ADME, organism-based; set-up: time < 8 hr, dose 20 mg/kg, route oral; settings: plasma; in short: as §2
[10] = Half life in C57BL/6J mouse at 20 mg/kg, po; type: ADME, organism-based; set-up: dose 20 mg/kg, route oral; settings: in vivo; in short: as §2
[11] = biological target: T1, Stearoyl-CoA desaturase; assay: Inhibition of human SCD1
In short: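 Microsomes from 293A cells as the human SCD1 source, preincubated with compound for 10 min at room temperature. Reaction run 60 min at 37 °C in pH 7.4 phosphate buffer with ATP 1 mM, NADH 1.25 mM, CoA and [14C] stearate. Product saponified and separated on AgNO3-TLC. Activity is the [14C] oleate/stearate ratio. IC50 by linear regression; mean of ≥2 experiments.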

[12] = Metabolic stability of the compound in human liver microsomes after 30 mins; type: ADME, Microsome; settings: read-out: Stability
In short: (§3)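 Stability reported as % parent remaining after 30 min incubation with murine or human liver microsomes. Means of at least two experiments.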

[13] = Metabolic stability of the compound in mouse liver microsomes after 30 mins; type: ADME, Microsome; settings: read-out: Stability; in short: as §3
[14] = biological target: T3, Cytochrome P450 1A2 (Homo sapiens, UniProt P05177); assay: Inhibition of CYP1A2; type: ADME
T3 sequence (P05177 whole entry): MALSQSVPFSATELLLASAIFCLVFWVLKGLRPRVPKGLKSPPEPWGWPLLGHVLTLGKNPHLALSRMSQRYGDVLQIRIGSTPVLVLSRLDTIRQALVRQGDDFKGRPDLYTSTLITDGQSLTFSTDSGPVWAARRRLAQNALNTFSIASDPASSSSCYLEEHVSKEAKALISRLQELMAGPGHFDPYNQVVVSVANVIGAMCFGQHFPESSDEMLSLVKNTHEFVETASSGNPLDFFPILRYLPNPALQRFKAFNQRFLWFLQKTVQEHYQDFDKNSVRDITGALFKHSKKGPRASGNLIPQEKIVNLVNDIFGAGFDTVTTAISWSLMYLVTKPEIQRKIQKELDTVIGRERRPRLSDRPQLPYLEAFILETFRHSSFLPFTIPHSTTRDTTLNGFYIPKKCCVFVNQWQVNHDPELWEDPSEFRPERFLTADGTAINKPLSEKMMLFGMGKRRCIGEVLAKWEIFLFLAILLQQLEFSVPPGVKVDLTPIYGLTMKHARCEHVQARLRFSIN

[15] = biological target: Cytochrome P450 2C9 (Homo sapiens, UniProt P11712); assay: Inhibition of CYP2C9; type: ADME
Chain of Cytochrome P450 2C9 (P11712 whole entry): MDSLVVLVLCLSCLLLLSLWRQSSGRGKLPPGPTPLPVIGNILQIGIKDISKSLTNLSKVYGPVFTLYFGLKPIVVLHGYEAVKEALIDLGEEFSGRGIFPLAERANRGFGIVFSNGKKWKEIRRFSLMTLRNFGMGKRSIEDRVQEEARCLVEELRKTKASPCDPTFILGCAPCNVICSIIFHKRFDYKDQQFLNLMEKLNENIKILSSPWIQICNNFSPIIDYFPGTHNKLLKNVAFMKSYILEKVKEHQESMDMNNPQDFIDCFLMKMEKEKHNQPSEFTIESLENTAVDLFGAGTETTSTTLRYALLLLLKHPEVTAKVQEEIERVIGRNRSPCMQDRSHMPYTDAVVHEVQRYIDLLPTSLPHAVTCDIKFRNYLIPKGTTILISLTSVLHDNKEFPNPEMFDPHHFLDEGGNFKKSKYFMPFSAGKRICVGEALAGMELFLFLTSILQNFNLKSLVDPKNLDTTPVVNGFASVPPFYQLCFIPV

[16] = biological target: Cytochrome P450 2C19 (Homo sapiens, UniProt P33261); assay: Inhibition of CYP2C19; type: ADME
Chain of Cytochrome P450 2C19 (P33261 whole entry): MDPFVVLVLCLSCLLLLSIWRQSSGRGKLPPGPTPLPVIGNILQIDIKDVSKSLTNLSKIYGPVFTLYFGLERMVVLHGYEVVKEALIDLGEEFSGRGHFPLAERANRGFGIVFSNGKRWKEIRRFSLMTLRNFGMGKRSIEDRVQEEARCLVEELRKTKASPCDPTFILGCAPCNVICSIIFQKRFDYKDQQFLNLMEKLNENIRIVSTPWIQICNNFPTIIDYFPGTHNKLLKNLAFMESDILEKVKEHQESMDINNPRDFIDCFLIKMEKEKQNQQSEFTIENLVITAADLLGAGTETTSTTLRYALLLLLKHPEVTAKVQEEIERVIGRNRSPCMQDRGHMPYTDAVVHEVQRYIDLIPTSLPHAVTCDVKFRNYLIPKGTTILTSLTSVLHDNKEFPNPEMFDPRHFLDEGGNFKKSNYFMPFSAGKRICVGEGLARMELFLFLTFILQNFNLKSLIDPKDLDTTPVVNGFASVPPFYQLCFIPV

[17] = biological target: Cytochrome P450 2D6 (Homo sapiens, UniProt P10635); assay: Inhibition of CYP2D6; type: ADME
Chain of Cytochrome P450 2D6 (P10635 whole entry): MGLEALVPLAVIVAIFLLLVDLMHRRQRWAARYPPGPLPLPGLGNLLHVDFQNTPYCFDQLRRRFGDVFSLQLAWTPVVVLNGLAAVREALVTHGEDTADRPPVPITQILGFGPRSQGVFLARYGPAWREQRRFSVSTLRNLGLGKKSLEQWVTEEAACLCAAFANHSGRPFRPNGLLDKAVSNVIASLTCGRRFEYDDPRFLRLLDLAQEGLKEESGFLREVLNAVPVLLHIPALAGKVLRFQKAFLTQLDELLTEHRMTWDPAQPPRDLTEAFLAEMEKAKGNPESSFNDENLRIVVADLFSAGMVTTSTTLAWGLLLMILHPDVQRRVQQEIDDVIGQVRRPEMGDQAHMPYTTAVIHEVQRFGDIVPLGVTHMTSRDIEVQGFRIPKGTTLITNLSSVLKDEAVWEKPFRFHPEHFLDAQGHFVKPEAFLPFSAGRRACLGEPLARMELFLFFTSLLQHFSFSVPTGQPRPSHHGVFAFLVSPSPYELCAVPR

[18] = biological target: Cytochrome P450 3A4 (Homo sapiens, UniProt P08684); assay: Inhibition of CYP3A4; type: ADME
Chain of Cytochrome P450 3A4 (P08684 whole entry): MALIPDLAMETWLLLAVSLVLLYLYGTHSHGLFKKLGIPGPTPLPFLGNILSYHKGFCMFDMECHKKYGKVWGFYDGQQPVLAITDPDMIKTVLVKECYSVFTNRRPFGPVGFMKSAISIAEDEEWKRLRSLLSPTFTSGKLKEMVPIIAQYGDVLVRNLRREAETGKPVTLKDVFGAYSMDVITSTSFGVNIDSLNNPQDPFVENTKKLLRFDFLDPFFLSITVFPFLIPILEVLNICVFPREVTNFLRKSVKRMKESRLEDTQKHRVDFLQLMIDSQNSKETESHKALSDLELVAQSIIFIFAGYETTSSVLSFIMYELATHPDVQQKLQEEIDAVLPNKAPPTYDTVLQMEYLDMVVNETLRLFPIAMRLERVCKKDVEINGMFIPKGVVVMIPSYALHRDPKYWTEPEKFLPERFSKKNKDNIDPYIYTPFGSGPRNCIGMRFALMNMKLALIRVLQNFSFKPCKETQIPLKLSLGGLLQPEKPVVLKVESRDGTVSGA

[19] = Half life in C57BL/6J mouse at 5 mg/kg, iv; type: ADME, organism-based; set-up: dose 5 mg/kg, route intravenous; settings: in vivo
In short: (§4)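 Single intravenous tail-vein injection, 5 mg/kg in DMA/Tween80/saline 10:10:80, C57BL/6J mice (n = 2). Plasma collected up to 8 h post-dose. Means of at least two experiments.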

[20] = Clearance in C57BL/6J mouse at 5 mg/kg, iv up to 8 hrs; type: ADME, organism-based; set-up: dose 5 mg/kg, route intravenous; settings: in vivo; in short: as §4
[21] = Volume of distribution in C57BL/6J mouse at 5 mg/kg, iv up to 8 hrs; type: ADME, organism-based; set-up: dose 5 mg/kg, route intravenous; settings: in vivo; in short: as §4
[22] = system: Mus musculus; assay: Toxicity in C57BL/6J mouse assessed as abnormalities in skin at 10 mg/kg, po QD for 7 days measured post last dose; type: organism-based; set-up: dose 10 mg/kg, route oral; settings: in vivo, 168 h
[23] = system: Mus musculus; assay: Inhibition of delta-(9)-desaturase in po dosed C57BL/6J mouse assessed as reduction in plasma desaturation index (C18:1/C18:0) QD for 7 days measured post last dose; type: functional, organism-based
In short: (§5)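 Nine-week-old male C57BL/6J mice on a high-carbohydrate diet (77.8 kcal% carbohydrate) for 7 days. Oral gavage once daily each evening at 0.3, 1, 3 or 10 mg/kg in propylene glycol/Tween 80 (4/1); n = 4. Serum taken the morning after the seventh dose, saponified in methanolic KOH and extracted with hexane. Index is oleate/stearate.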

[24] = system: Mus musculus; assay: Inhibition of delta-(9)-desaturase in C57BL/6J mouse assessed as reduction in plasma desaturation index (C18:1/C18:0) at 1 mg/kg, po QD for 7 days measured post last dose; type: functional, organism-based; set-up: dose 1 mg/kg; in short: as §5
[25] = system: Mus musculus; assay: Inhibition of delta-(9)-desaturase in C57BL/6J mouse assessed as reduction in plasma desaturation index (C18:1/C18:0) at 10 mg/kg, po QD for 7 days measured post last dose; type: functional; settings: 168 h; in short: as §5
[26] = system: Mus musculus; assay: Inhibition of delta-(9)-desaturase in C57BL/6J mouse assessed as reduction in plasma desaturation index (C18:1/C18:0) at 0.3 mg/kg, po QD for 7 days measured post last dose; type: functional; settings: 168 h; in short: as §5
[27] = Oral bioavailability in C57BL/6J mouse at 20 mg/kg up to 8 hrs; type: ADME, organism-based; settings: in vivo
In short: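 Bioavailability derived from plasma exposure after oral dosing (20 mg/kg, PG/Tween 4:1 by intubation tube, n = 3) and intravenous tail-vein dosing (5 mg/kg, DMA/Tween80/saline 10:10:80, n = 2) in C57BL/6J mice. Plasma sampled up to 8 h.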

[28] = system: Mus musculus; assay: Toxicity in C57BL/6J mouse assessed occurrence of mild eye fissures at 3 to 10 mg/kg, po QD for 7 days measured post last dose; type: organism-based; set-up: dose 3-10 mg/kg, route oral; settings: in vivo, 168 h
[29] = system: Mus musculus; assay: Toxicity in C57BL/6J mouse assessed change in size of Harderian gland at 3 to 10 mg/kg, po QD for 7 days measured post last dose; type: organism-based; set-up: dose 3-10 mg/kg, route oral; settings: in vivo, 168 h
[30] = system: Mus musculus; assay: Toxicity in C57BL/6J mouse assessed change in size of […] at 3 to 10 mg/kg, po QD for 7 days measured post last dose; type: organism-based; set-up: dose 3-10 mg/kg, route oral; settings: in vivo, 168 h
[31] = system: Mus musculus; assay: Toxicity in C57BL/6J mouse assessed change in organ morphology up to 10 mg/kg, po QD for 7 days measured post last dose by autopsy; type: organism-based; set-up: dose 10 mg/kg, route oral; settings: in vivo, 168 h

Structure (SMILES)	pIC50 [1]	pIC50 [2]	pIC50 [3]	ED50 [4] [mg/kg]	solubility [5] [µM]	solubility [6] [µM]	Cmax [7] [ng/mL]	Tmax [8] [min]	AUC(0-t) at 8 h [9] [ng·h/mL]	half-life [10] [min]	further results
Fc1ccc(F)c2c1CCC1(CCN(c3ccc(-c4nnc(Cc5cccnc5)o4)nn3)CC1)O2	10.00	9.30	9.00	< 2							
c1ccc2c(c1)CCC1(CCN(c3ccc(-c4nnc(Cc5ccncc5)o4)nn3)CC1)O2	8.22	8.40	8.15	7							
c1cncc(Cc2nnc(-c3ccc(N4CCC5(CCc6ccccc6O5)CC4)nn3)o2)c1	9.00	8.70	8.40	2	92 (≈ 40.5 µg/mL)	4.2 (≈ 1.85 µg/mL)	1300	60	2400	48	
Cc1cccc2c1CCC1(CCN(c3ccc(-c4nnc(Cc5cccnc5)o4)nn3)CC1)O2	9.70	9.70	9.15	1	91 (≈ 41.4 µg/mL)	< 0.5	1100	48	2100	36	
Clc1cccc2c1CCC1(CCN(c3ccc(-c4nnc(Cc5cccnc5)o4)nn3)CC1)O2	10.22	10.40	9.00	1	> 50	< 0.5	690	48	1400	42	
FC(F)(F)c1cccc2c1CCC1(CCN(c3ccc(-c4nnc(Cc5cccnc5)o4)nn3)CC1)O2	10.52	10.22		0.4	88 (≈ 44.7 µg/mL)	< 0.5					pIC50 [11]: 10.52
Fc1cccc2c1CCC1(CCN(c3ccc(-c4nnc(Cc5cccnc5)o4)nn3)CC1)O2	9.52	8.70	9.15	0.6	> 100	< 0.5	2900	78	6800	60	remaining at 0.5 h [12]: 65%; remaining at 0.5 h [13]: 51%; pIC50 [14]: 4.74; pIC50 [15]: 5.52; pIC50 [16]: 4.85; pIC50 [17]: 4.57; pIC50 [18]: 5.80; half-life [19]: 24 min; clearance [20]: 53 mL/min/kg; Vd [21]: 1.3 L/kg; Activity [22]: Non-toxic; inhibition [23]: Dose-dependent effect; inhibition [24]: Active; inhibition in vivo at 10 mg/kg [25]: 66%; inhibition in vivo at 0.3 mg/kg [26]: 32%; bioavailability [27]: > 95%; Activity [28]: Toxic; Activity [29]: Non-toxic; Activity [30]: Non-toxic; Activity [31]: Non-toxic
c1ccc(Cc2nnc(-c3ccc(N4CCC5(CCc6ccccc6O5)CC4)nn3)o2)nc1	8.40	8.52	8.05	6							
O=C(NCCc1cccnc1)c1ccc(N2CCC3(CCc4ccccc4O3)CC2)nn1	7.57	8.00	7.12	5							
